Test results taken from ChEMBL document CHEMBL5724801, “EUbOPEN Chemogenomics Library - Multiplex” (2024).
“And” between values parts separate entries of the source, which are not always exact repeats. Identical values can stand only once.

Tested on: Fibroblast
Assay: Multiplex assay against human fibroblast
Format: toxicity, cell-based
Outline: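 Imaging took place on a CQ1 microscope at 37°C and 5% CO2 once compound had been added to live cells stained at seeding with Hoechst33342, BioTracker Green Microtubule Cytoskeleton Dye, MitoTracker Red and Annexin V Alexa Fluor 680. CellPathfinder machine-learning gating classed cells as Hoechst high-intensity objects or normal cells, classed normal cells as having healthy, pyknosed or fragmented nuclei, and classed pyknosed cells as mitotic or apoptotic. Tubulin, mitochondrial-mass and membrane-permeability phenotypes are per cents of the healthy-nucleus cells.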

[1] = 12 h, 1 µM, compound concentration 1 uM
[2] = 12 h, 10 µM, compound concentration 10 uM
[3] = 24 h, 1 µM, compound concentration 1 uM
[4] = 24 h, 10 µM, compound concentration 10 uM
[5] = 48 h, 1 µM, compound concentration 1 uM
[6] = 48 h, 10 µM, compound concentration 10 uM

CC(C)C[C@H](NC(=O)c1cc2ccccc2s1)C(=O)N1CCN(C(=O)[C@H](CO)NS(=O)(=O)c2ccc(Cl)cc2Cl)CC1
Population Fragmented Nuclei (%) [1]: 14.47% and 9.24%
Population Healthy Nuclei (%) [1]: 51.57% and 56.52%
Population Hoechst High Intensity Objects (%) [1]: 0%
Population Membrane Permeable-Phenotype (%) [1]: 7.32% and 5.77%
Population Mitochondria Different-Phenotype (%) [1]: 17.07% and 18.27%
Population Mitotic Cells (%) [1]: 88.89% and 55.56%
Population Normal (%) [1]: 100%
Population Pyknosed Nuclei (%) [1]: 33.96% and 34.24%
Population Tubulin-Different-Phenotype (%) [1]: 35.37% and 45.19%
Total Cell Count [1]: 159 and 184
Population Apoptotic (%) [2]: 10.29% and 22.73%
Population Fragmented Nuclei (%) [2]: 17.22% and 7.1%
Population Healthy Nuclei (%) [2]: 45% and 56.83%
Population Hoechst High Intensity Objects (%) [2]: 0%
Population Membrane Permeable-Phenotype (%) [2]: 19.75% and 36.54%
Population Mitochondria Different-Phenotype (%) [2]: 58.02% and 50.96%
Population Mitotic Cells (%) [2]: 89.71% and 77.27%
Population Normal (%) [2]: 100%
Population Pyknosed Nuclei (%) [2]: 37.78% and 36.07%
Population Tubulin-Different-Phenotype (%) [2]: 81.48% and 96.15%
Total Cell Count [2]: 180 and 183
Population Fragmented Nuclei (%) [3]: 15.79% and 9.14%
Population Healthy Nuclei (%) [3]: 54.39% and 66.29%
Population Hoechst High Intensity Objects (%) [3]: 0%
Population Membrane Permeable-Phenotype (%) [3]: 9.68% and 7.76%
Population Mitochondria Different-Phenotype (%) [3]: 10.75% and 17.24%
Population Mitotic Cells (%) [3]: 96.08% and 48.84%
Population Normal (%) [3]: 100%
Population Pyknosed Nuclei (%) [3]: 29.82% and 24.57%
Population Tubulin-Different-Phenotype (%) [3]: 45.16% and 50%
Total Cell Count [3]: 171 and 175
Population Apoptotic (%) [4]: 22.58% and 46.67%
Population Fragmented Nuclei (%) [4]: 11.67% and 8.33%
Population Healthy Nuclei (%) [4]: 71.11% and 66.67%
Population Hoechst High Intensity Objects (%) [4]: 0%
Population Membrane Permeable-Phenotype (%) [4]: 19.53% and 8.33%
Population Mitochondria Different-Phenotype (%) [4]: 49.22% and 55.83%
Population Mitotic Cells (%) [4]: 77.42% and 53.33%
Population Normal (%) [4]: 100%
Population Pyknosed Nuclei (%) [4]: 17.22% and 25%
Population Tubulin-Different-Phenotype (%) [4]: 89.84% and 96.67%
Total Cell Count [4]: 180
Population Fragmented Nuclei (%) [5]: 10.05% and 9.68%
Population Healthy Nuclei (%) [5]: 78.84% and 78.49%
Population Hoechst High Intensity Objects (%) [5]: 0%
Population Mitochondria Different-Phenotype (%) [5]: 12.75% and 8.22%
Population Mitotic Cells (%) [5]: 85.71% and 50%
Population Normal (%) [5]: 100%
Population Pyknosed Nuclei (%) [5]: 11.11% and 11.83%
Population Tubulin-Different-Phenotype (%) [5]: 33.56% and 65.07%
Total Cell Count [5]: 189 and 186
Population Apoptotic (%) [6]: 38.89% and 56.52%
Population Fragmented Nuclei (%) [6]: 11.45% and 11.37%
Population Healthy Nuclei (%) [6]: 77.71% and 77.73%
Population Hoechst High Intensity Objects (%) [6]: 0%
Population Membrane Permeable-Phenotype (%) [6]: 6.2% and 8.54%
Population Mitochondria Different-Phenotype (%) [6]: 39.53% and 48.78%
Population Mitotic Cells (%) [6]: 61.11% and 43.48%
Population Normal (%) [6]: 100%
Population Pyknosed Nuclei (%) [6]: 10.84% and 10.9%
Population Tubulin-Different-Phenotype (%) [6]: 82.17% and 96.34%
Total Cell Count [6]: 166 and 211

CNc1nc(NCc2ncccn2)c2c(-c3ccc4ncccc4c3)c[nH]c2n1
Population Fragmented Nuclei (%) [1]: 13.9% and 7.14%
Population Healthy Nuclei (%) [1]: 54.01% and 75.6%
Population Hoechst High Intensity Objects (%) [1]: 0%
Population Membrane Permeable-Phenotype (%) [1]: 2.97% and 3.94%
Population Mitochondria Different-Phenotype (%) [1]: 7.92% and 10.24%
Population Mitotic Cells (%) [1]: 95% and 75.86%
Population Normal (%) [1]: 100%
Population Pyknosed Nuclei (%) [1]: 32.09% and 17.26%
Population Tubulin-Different-Phenotype (%) [1]: 11.88% and 22.83%
Total Cell Count [1]: 187 and 168
Population Apoptotic (%) [2]: 15.15% and 23.33%
Population Fragmented Nuclei (%) [2]: 8.7% and 4.55%
Population Healthy Nuclei (%) [2]: 70.81% and 81.82%
Population Hoechst High Intensity Objects (%) [2]: 0%
Population Membrane Permeable-Phenotype (%) [2]: 15.79% and 10%
Population Mitochondria Different-Phenotype (%) [2]: 16.67% and 13.89%
Population Mitotic Cells (%) [2]: 84.85% and 76.67%
Population Normal (%) [2]: 100%
Population Pyknosed Nuclei (%) [2]: 20.5% and 13.64%
Population Tubulin-Different-Phenotype (%) [2]: 33.33% and 51.67%
Total Cell Count [2]: 161 and 220
Population Fragmented Nuclei (%) [3]: 11.26% and 5.29%
Population Healthy Nuclei (%) [3]: 65.37% and 85.29%
Population Hoechst High Intensity Objects (%) [3]: 0%
Population Membrane Permeable-Phenotype (%) [3]: 1.99% and 6.21%
Population Mitochondria Different-Phenotype (%) [3]: 3.31% and 4.83%
Population Mitotic Cells (%) [3]: 98.15% and 87.5%
Population Normal (%) [3]: 100%
Population Pyknosed Nuclei (%) [3]: 23.38% and 9.41%
Population Tubulin-Different-Phenotype (%) [3]: 12.58% and 11.72%
Total Cell Count [3]: 231 and 170
Population Apoptotic (%) [4]: 23.08% and 26.09%
Population Fragmented Nuclei (%) [4]: 8.06% and 4.98%
Population Healthy Nuclei (%) [4]: 77.96% and 84.62%
Population Hoechst High Intensity Objects (%) [4]: 0%
Population Membrane Permeable-Phenotype (%) [4]: 2.76% and 4.28%
Population Mitochondria Different-Phenotype (%) [4]: 11.72% and 12.83%
Population Mitotic Cells (%) [4]: 76.92% and 73.91%
Population Normal (%) [4]: 100%
Population Pyknosed Nuclei (%) [4]: 13.98% and 10.41%
Population Tubulin-Different-Phenotype (%) [4]: 37.24% and 52.41%
Total Cell Count [4]: 186 and 221
Population Apoptotic (%) [5]: 11.76% and 6.67%
Population Fragmented Nuclei (%) [5]: 8.43% and 2.79%
Population Healthy Nuclei (%) [5]: 85.06% and 88.83%
Population Hoechst High Intensity Objects (%) [5]: 0%
Population Membrane Permeable-Phenotype (%) [5]: 1.35% and 4.4%
Population Mitochondria Different-Phenotype (%) [5]: 11.26% and 5.66%
Population Mitotic Cells (%) [5]: 88.24% and 93.33%
Population Normal (%) [5]: 100%
Population Pyknosed Nuclei (%) [5]: 6.51% and 8.38%
Total Cell Count [5]: 261 and 179
Population Apoptotic (%) [6]: 23.08% and 42.86%
Population Fragmented Nuclei (%) [6]: 11.86% and 6.28%
Population Healthy Nuclei (%) [6]: 81.44% and 90.58%
Population Hoechst High Intensity Objects (%) [6]: 0%
Population Membrane Permeable-Phenotype (%) [6]: 5.06% and 7.92%
Population Mitotic Cells (%) [6]: 76.92% and 57.14%
Population Normal (%) [6]: 100%
Population Pyknosed Nuclei (%) [6]: 6.7% and 3.14%
Population Tubulin-Different-Phenotype (%) [6]: 18.35% and 54.46%
Total Cell Count [6]: 194 and 223

Cl.Clc1cc2cc(c1)-c1cnn3ccc(nc13)NCCOCCO2
Population Apoptotic (%) [1]: 25.93% and 36.11%
Population Fragmented Nuclei (%) [1]: 12.14% and 4.56%
Population Healthy Nuclei (%) [1]: 61.65% and 80.5%
Population Hoechst High Intensity Objects (%) [1]: 0%
Population Membrane Permeable-Phenotype (%) [1]: 11.02% and 2.58%
Population Mitochondria Different-Phenotype (%) [1]: 4.72% and 10.82%
Population Mitotic Cells (%) [1]: 74.07% and 63.89%
Population Normal (%) [1]: 100%
Population Pyknosed Nuclei (%) [1]: 26.21% and 14.94%
Population Tubulin-Different-Phenotype (%) [1]: 11.02% and 23.2%
Total Cell Count [1]: 206 and 241
Population Apoptotic (%) [2]: 10.2% and 20.59%
Population Fragmented Nuclei (%) [2]: 10.65% and 5.56%
Population Healthy Nuclei (%) [2]: 66.67% and 78.7%
Population Hoechst High Intensity Objects (%) [2]: 0%
Population Membrane Permeable-Phenotype (%) [2]: 8.33% and 4.71%
Population Mitochondria Different-Phenotype (%) [2]: 12.5% and 18.82%
Population Mitotic Cells (%) [2]: 89.8% and 79.41%
Population Normal (%) [2]: 100%
Population Pyknosed Nuclei (%) [2]: 22.69% and 15.74%
Population Tubulin-Different-Phenotype (%) [2]: 22.22% and 26.47%
Total Cell Count [2]: 216
Population Apoptotic (%) [3]: 31.43% and 41.38%
Population Fragmented Nuclei (%) [3]: 12.22% and 6.72%
Population Healthy Nuclei (%) [3]: 71.95% and 82.46%
Population Hoechst High Intensity Objects (%) [3]: 0%
Population Membrane Permeable-Phenotype (%) [3]: 6.29% and 4.52%
Population Mitochondria Different-Phenotype (%) [3]: 3.14% and 6.33%
Population Mitotic Cells (%) [3]: 68.57% and 58.62%
Population Normal (%) [3]: 100%
Population Pyknosed Nuclei (%) [3]: 15.84% and 10.82%
Population Tubulin-Different-Phenotype (%) [3]: 15.09% and 21.72%
Total Cell Count [3]: 221 and 268
Population Fragmented Nuclei (%) [4]: 7.39% and 6.93%
Population Healthy Nuclei (%) [4]: 79.13% and 78.79%
Population Hoechst High Intensity Objects (%) [4]: 0%
Population Membrane Permeable-Phenotype (%) [4]: 3.3%
Population Mitochondria Different-Phenotype (%) [4]: 8.79% and 13.74%
Population Mitotic Cells (%) [4]: 90.32% and 69.7%
Population Normal (%) [4]: 100%
Population Pyknosed Nuclei (%) [4]: 13.48% and 14.29%
Population Tubulin-Different-Phenotype (%) [4]: 20.33% and 33.52%
Total Cell Count [4]: 230 and 231
Population Apoptotic (%) [5]: 31.03% and 50%
Population Fragmented Nuclei (%) [5]: 12.03% and 5.81%
Population Healthy Nuclei (%) [5]: 75.93% and 90.31%
Population Hoechst High Intensity Objects (%) [5]: 0%
Population Membrane Permeable-Phenotype (%) [5]: 3.28% and 3%
Population Mitotic Cells (%) [5]: 68.97% and 50%
Population Normal (%) [5]: 100%
Population Pyknosed Nuclei (%) [5]: 12.03% and 3.88%
Total Cell Count [5]: 241 and 258
Population Apoptotic (%) [6]: 16.67% and 38.89%
Population Fragmented Nuclei (%) [6]: 10.79% and 5.86%
Population Healthy Nuclei (%) [6]: 86.72% and 86.61%
Population Hoechst High Intensity Objects (%) [6]: 0%
Population Membrane Permeable-Phenotype (%) [6]: 1.91% and 6.76%
Population Mitochondria Different-Phenotype (%) [6]: 11% and 9.66%
Population Mitotic Cells (%) [6]: 83.33% and 61.11%
Population Normal (%) [6]: 100%
Population Pyknosed Nuclei (%) [6]: 2.49% and 7.53%
Population Tubulin-Different-Phenotype (%) [6]: 13.88% and 38.65%
Total Cell Count [6]: 241 and 239
